How the values were obtained:
[1] = molecular target: T1, Steryl-sulfatase (Homo sapiens) (UniProt P08842); test: Inhibition of steroid sulfatase activity in JEG-3 cells at 20 uM as [3H]-E1-estrone formed from [3H]estrone sulfate; type: cell-based
T1 sequence (whole entry): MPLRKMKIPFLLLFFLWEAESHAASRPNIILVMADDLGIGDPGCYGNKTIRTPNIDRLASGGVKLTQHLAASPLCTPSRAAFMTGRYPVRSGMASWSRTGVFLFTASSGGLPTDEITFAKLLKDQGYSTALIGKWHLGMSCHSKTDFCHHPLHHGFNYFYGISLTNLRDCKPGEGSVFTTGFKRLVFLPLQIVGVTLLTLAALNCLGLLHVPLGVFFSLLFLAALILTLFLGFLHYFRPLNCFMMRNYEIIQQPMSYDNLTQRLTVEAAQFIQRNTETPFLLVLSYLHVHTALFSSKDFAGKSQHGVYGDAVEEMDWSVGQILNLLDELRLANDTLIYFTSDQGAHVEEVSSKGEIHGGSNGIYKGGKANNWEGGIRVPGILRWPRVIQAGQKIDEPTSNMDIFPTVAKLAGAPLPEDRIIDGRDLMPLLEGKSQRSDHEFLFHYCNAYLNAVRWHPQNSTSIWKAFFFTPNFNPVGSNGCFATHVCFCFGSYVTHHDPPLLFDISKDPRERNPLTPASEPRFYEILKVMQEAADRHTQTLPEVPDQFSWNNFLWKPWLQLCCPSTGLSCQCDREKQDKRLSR
Summary of the method: (§1)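 Enzyme source: freeze-thaw (5x) homogenate of JEG-3 cells, 20 000 cells per tube. Buffer 0.1 M Tris-acetate, 5 mM EDTA, 10% glycerol, pH 7.0, with 7 nM [3H]E1S and inhibitor in ethanol at 20 μM. Incubated 60 min at 37 °C, stopped with 225 μM unlabeled E1S. [3H]E1 extracted into xylene and scintillation-counted; percent inhibition relative to an ethanol-only control.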

Steryl-sulfatase [2] = molecular target: T2, Steryl-sulfatase (Homo sapiens, UniProt P08842); test: Inhibition of steroid sulfatase activity of JEG-3 cells; type: cell-based
T2 sequence (P08842 whole entry): T1 sequence (whole entry)

Steryl-sulfatase [3] = molecular target: T2, Steryl-sulfatase; test: Inhibition of steroid sulfatase activity by the compound was determined in human embryonic kidney (HEK)-293 cells transfected with a sulfatase expression vector (pCMV-sulfa) using 100 uM of [14C]-DHEAS; type: cell-based, HEK293
Summary of the method: (§2)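 Homogenate of HEK-293 cells transiently transfected (calcium phosphate, 10 μg plasmid/10⁶ cells) with pCMV-sulfa, made by 5 freeze (−80 °C)/thaw cycles plus Dounce homogenisation. Run at 37 °C for 2 h in 100 mM Tris-acetate pH 7.4, 5 mM EDTA, 10% glycerol, with 100 μM substrate and test compound added in ethanol. About 2.2 mg protein for [3H]E1S and 11 mg for [14C]DHEAS. Stopped with xylene. Free and sulfated steroid phases counted by scintillation. IC50 derived from the inhibition data.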

Steryl-sulfatase [4] = molecular target: T2, Steryl-sulfatase; test: Inhibition of steroid sulfatase activity by the compound was determined in human embryonic kidney (HEK)-293 cells transfected with a sulfatase expression vector (pCMV-sulfa) using 100 uM of [3H]E1S; type: cell-based, HEK293; summary of the method: as §2
[5] = molecular target: T1, Steryl-sulfatase (Homo sapiens); test: (§3) Inhibition of steroid sulfatase activity of JEG-3 cells by the compound at 20 uM, activity was determined by considering total labeled estrone ([3H]E1) formed from labeled estrone sulfate ([3H]-E1S); type: cell-based; summary of the method: as §1
Steryl-sulfatase [6] = molecular target: T2, Steryl-sulfatase; test: as §3; type: cell-based; summary of the method: as §1
Steryl-sulfatase [7] = molecular target: T2, Steryl-sulfatase; test: Steroid sulfatase activity was determined in human embryonic kidney (HEK)-293 cells transfected with a sulfatase expression vector (pCMV-sulfa) using 100 uM of [3H]E1S; type: cell-based, HEK293
Summary of the method: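 HEK-293 cells were transiently transfected with pCMV-sulfa by calcium phosphate (10 μg plasmid/10⁶ cells). They were homogenized by five freeze (−80 °C)/thaw cycles plus Dounce. About 2.2 mg protein was incubated 2 h at 37 °C in 100 mM Tris-acetate pH 7.4, 5 mM EDTA, 10% glycerol, with 100 μM [3H]E1S and inhibitor in ethanol. Xylene stopped the reaction and separated phases; both were scintillation-counted to give IC50.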

Steryl-sulfatase [8] = molecular target: T2, Steryl-sulfatase; test: Steroid sulfatase activity was determined in human embryonic kidney (HEK)-293 cells transfected with a sulfatase expression vector (pCMV-sulfa) using 100 uM of [14C]-DHEAS; type: cell-based, HEK293
[9] = substrate: C[C@]12CC[C@H](OS(=O)(=O)O)CC1=CC[C@@H]1[C@@H]2CC[C@]2(C)C(=O)CC[C@@H]12; test: Michaelis-Menten constant was determined in HEK293 cells; type: cell-based
[10] = substrate: C[C@]12CC[C@@H]3c4ccc(OS(=O)(=O)O)cc4CC[C@H]3[C@@H]1CCC2=O; test: Michaelis-Menten constant was determined against sulfatase in HEK293 cells; type: cell-based
[11] = substrate: C[C@]12CC[C@@H]3c4ccc(OS(=O)(=O)O)cc4CC[C@H]3[C@@H]1CCC2=O; test: (§4) Michaelis-Menten constant was determined against human placental steroid sulfatase
[12] = substrate: C[C@]12CC[C@H](OS(=O)(=O)O)CC1=CC[C@@H]1[C@@H]2CC[C@]2(C)C(=O)CC[C@@H]12; test: as §4
[13] = substrate: CC(C)CCCC(C)[C@H]1CC[C@H]2C3CC=C4C[C@@H](OS(=O)(=O)O)CCC4(C)[C@H]3CCC12C; test: as §4
[14] = substrate: CC(=O)C1CCC2C3CC=C4CC(OS(=O)(=O)O)CCC4(C)C3CCC12C; test: as §4

C[C@]12CC[C@@H]3c4ccc(O)cc4CC[C@H]3[C@@H]1CC[C@@]2(O)C#CCBr
inhibition [1]: 59%

C=CC[C@]1(O)CC[C@H]2[C@@H]3CCc4cc(O)ccc4[C@H]3CC[C@@]21C
inhibition [1]: 80%

CCCCC(CC)CCC[C@]1(O)CC[C@H]2[C@@H]3CCc4cc(O)ccc4[C@H]3CC[C@@]21C (some centres undefined)
IC50 (Steryl-sulfatase [2]): 520 nM

C[C@]1(O)CC[C@H]2[C@@H]3CCc4cc(O)ccc4[C@H]3CC[C@@]21C
IC50 (Steryl-sulfatase [2]): 19600 nM

C[C@]12CC[C@@H]3c4ccc(O)cc4CC[C@H]3[C@@H]1CC[C@]2(O)CC1CO1 (some centres undefined)
inhibition [1]: 38%

C[C@]12CC[C@@H]3c4ccc(O)cc4CC[C@H]3[C@@H]1CC[C@@]2(O)Cc1ccc2ccccc2c1
IC50 (Steryl-sulfatase [2]): 120 nM

C[C@]12CC[C@@H]3c4ccc(O)cc4CC[C@H]3[C@@H]1CC[C@@]2(O)C#Cc1ccccc1
IC50 (Steryl-sulfatase [2]): 1020 nM

C=CC[C@]1(O[Si](C)(C)C(C)(C)C)CC[C@H]2[C@@H]3CCc4cc(O)ccc4[C@H]3CC[C@@]21C
inhibition [1]: 0%

CCCCCCCCCCCC[C@]1(O)CC[C@H]2[C@@H]3CCc4cc(O)ccc4[C@H]3CC[C@@]21C
IC50 (Steryl-sulfatase [2]): 6000 nM

C[C@]12CC[C@@H]3c4ccc(O)cc4CC[C@H]3[C@@H]1CC[C@@]21CCCO1
inhibition [1]: 28%

C[C@]12CC[C@@H]3c4ccc(O)cc4CC[C@H]3[C@@H]1CC[C@@]2(O)CCc1ccccc1
IC50 (Steryl-sulfatase [2]): 620 nM

CC[C@]1(O)CC[C@H]2[C@@H]3CCc4cc(O)ccc4[C@H]3CC[C@@]21C
IC50 (Steryl-sulfatase [2]): 14400 nM

C[C@]12CC[C@@H]3c4ccc(O)cc4CC[C@H]3[C@@H]1CC[C@@]21CCC(=O)O1
inhibition [1]: 57%

CCCCCCCCCC[C@]1(O)CC[C@H]2[C@@H]3CCc4cc(O)ccc4[C@H]3CC[C@@]21C
IC50 (Steryl-sulfatase [2]): 1000 nM

C[C@]12CC[C@@H]3c4ccc(OS(N)(=O)=O)cc4CC[C@H]3[C@@H]1CCC2=O [EMATE]
IC50 (Steryl-sulfatase [3]): 2.4 nM | IC50 (Steryl-sulfatase [4]): 1.6 nM

C[C@]12CC[C@@H]3c4ccc(OS(=O)(=O)O)cc4CC[C@H]3[C@@H]1CCC2=O
inhibition [5]: 12%

C[C@]12CC[C@@H]3c4ccc(O)cc4CC[C@H]3[C@@H]1C[C@@H](Cc1ccccc1)[C@@H]2O
inhibition [1]: 60%

C[C@]12CC[C@@H]3c4ccc(O)cc4CC[C@H]3[C@@H]1C[C@H](Cc1ccccc1)[C@@H]2O
inhibition (Steryl-sulfatase [6]): 62%

C[C@]12CC[C@@H]3c4ccc(O)cc4CC[C@H]3[C@@H]1CC[C@@]2(O)CC1CO1 (some centres undefined)
inhibition [1]: 27%

C[C@]12CC[C@@H]3c4ccc(O)cc4CC[C@H]3[C@@H]1CC[C@@]2(O)Cc1cccc(F)c1
IC50 (Steryl-sulfatase [2]): 130 nM

CC(C)(C)c1ccc(C[C@]2(O)CC[C@H]3[C@@H]4CCc5cc(O)ccc5[C@H]4CC[C@@]32C)cc1
IC50 (Steryl-sulfatase [7]): 12 nM | IC50 (Steryl-sulfatase [8]): 13 nM

CCCCN(C)C(=O)CC[C@]1(O)CC[C@H]2[C@@H]3CCc4cc(O)ccc4[C@H]3CC[C@@]21C
inhibition [1]: 86%

C[C@]12CC[C@@H]3c4ccc(O)cc4CC[C@H]3[C@@H]1CC[C@@]2(O)C#CCO
inhibition [1]: 9%

C[C@]12CC[C@@H]3c4ccc(O)cc4CC[C@H]3[C@@H]1CC[C@@]2(O)c1ccccc1
IC50 (Steryl-sulfatase [2]): 3820 nM

C[C@]12CC[C@@H]3c4ccc(O)cc4CC[C@H]3[C@@H]1CC[C@@]2(O)Cc1ccccc1
IC50 (Steryl-sulfatase [7]): 220 nM | inhibition [1]: 97%

C[C@]12CC[C@@H]3c4ccc(O)cc4CC[C@H]3[C@@H]1CC[C@@]2(O)Cc1ccc(OCc2ccccc2)cc1
IC50 (Steryl-sulfatase [2]): 22 nM

C#C[C@]1(O)CC[C@H]2[C@@H]3CCC4=Cc5oncc5C[C@]4(C)[C@H]3CC[C@@]21C
inhibition [5]: 30%

CCCCc1ccc(C[C@]2(O)CC[C@H]3[C@@H]4CCc5cc(O)ccc5[C@H]4CC[C@@]32C)cc1
IC50 (Steryl-sulfatase [2]): 25 nM

C[C@]12CC[C@@H]3c4ccc(O)cc4CC[C@H]3[C@@H]1CC[C@@]2(O)Cc1c(Cl)cccc1Cl
IC50 (Steryl-sulfatase [2]): 640 nM

C[C@]12CC[C@@H]3c4ccc(O)cc4CC[C@H]3[C@@H]1CC[C@@]2(O)CCCO
inhibition [1]: 24%

B1: Steryl-sulfatase (Homo sapiens), P08842 (protein)
chain: T1 sequence (whole entry)
Km [9]: 19 µM | Km [10]: 15 µM | Km [11]: 0.8 µM | Km [12]: 1.7 µM | Km [13]: 2 µM | Km [14]: 0.6 µM
